This is one part of a sample in which hits are shown more often than they occur.
GASC1 inh: inhibitors of human demethylase GASC-1 KDM4C | GST-KDM4C 2-372, H3K9me3 peptide, LANCE TR-FRET | inhibition, % at 12.5 µM | Q9H3R0 | 96,000 compounds, 0.15% hits;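 active = mean replicate inhibition above about 25%, with at least 55% of replicates also reaching it, limit read from the data, passing the limit was not always enough; inconclusive = only one of those two conditions met; inactive = neither condition met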
Target sequence (Q9H3R0 2-372 limits assumed): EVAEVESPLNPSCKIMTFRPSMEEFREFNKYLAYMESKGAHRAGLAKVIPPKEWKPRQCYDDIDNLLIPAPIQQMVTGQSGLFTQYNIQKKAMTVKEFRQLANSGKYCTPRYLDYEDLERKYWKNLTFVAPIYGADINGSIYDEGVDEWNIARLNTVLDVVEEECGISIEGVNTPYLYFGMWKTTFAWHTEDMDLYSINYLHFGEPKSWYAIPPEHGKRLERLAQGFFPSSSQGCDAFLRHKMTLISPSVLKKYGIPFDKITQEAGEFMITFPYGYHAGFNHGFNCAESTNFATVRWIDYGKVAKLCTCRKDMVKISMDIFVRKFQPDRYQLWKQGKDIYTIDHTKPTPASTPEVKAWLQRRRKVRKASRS
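System: N-terminal GST-fused human GASC-1 (KDM4C) fragment, residues 2-372; amount: enzyme final amount 10 nM; incubation: reaction 30 min RT, detection step 1 h RT; medium: HEPES buffer, pH 7.5, plus ascorbate; technique: LANCE TR-FRET, Eu antibody, ULight-streptavidin, EDTA, ex 340 nm, em 618/671 nm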
T cruzi growth-1: inhibitors of T. cruzi proliferation. T. cruzi beta-gal in NIH3T3, GalScreen luminescence, 90 h. 77,000 compounds, 5.9% hits. inhibition, % at 8.34 µM;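 active = mean inhibition above about 93%, with at least 55% of replicates each passing it, limit read from the data, passing the limit was not always enough; inconclusive = only one of those two conditions holds; inactive = neither condition holds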
IDH1 mut inh: inhibitors of human IDH1 R132H; IDH1 R132H reductase, diaphorase/resazurin fluorescence, 60 min; O75874; AID 624101; inhibition, % at 10 µM; 70,000 compounds, 0.18% hits; in the data active = inhibition above about 34%; inconclusive = no clear call, values can overlap the other calls; inactive = below about 11%;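 also: 0% = DMSO and 100% = no enzyme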
T cruzi growth-2: inhibitors of T. cruzi proliferation. shares compounds with T cruzi growth-1. T. cruzi beta-gal in NIH3T3, GalScreen luminescence, 90 h. inhibition, % at 8.35 µM. 5,600 compounds, 72% hits. AID 651739;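 active = mean replicate inhibition above about 95% and at least 55% of replicates individually reaching it, limit read from the data; inconclusive = only one of the two criteria is met; inactive = neither criterion is met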
T cruzi growth-3: inhibitors of T. cruzi proliferation. shares compounds with T cruzi growth-1. T. cruzi beta-gal in NIH3T3, GalScreen luminescence, 90 h. inhibition, % at 2.09 µM. 5,600 compounds, 21% hits. AID 651740;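 active = mean inhibition above about 95%, with at least 55% of replicates also reaching it, limit read from the data; inconclusive = meets just one of the two conditions; inactive = meets neither condition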;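 also: plate controls were neutral control median for no effect and positive control median for full effect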
NIH3T3 tox: kills mouse NIH/3T3 fibroblasts; cytotoxicity (signal decrease), % at 8.35 µM; shares compounds with T cruzi growth-1; 5,600 compounds, 14% hits; NIH/3T3 viability, CellTiter-Glo ATP luminescence, 90 h;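 active = mean signal decrease across replicates above about 35% based on untreated-well scatter, with enough replicates individually passing, limit read from the data; inconclusive = no rule stated though some were filed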;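 also: 0% = median of neutral control wells and 100% = median of positive control wells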
3T3 cytotox 2: cytotoxicity in mouse NIH/3T3 fibroblasts; inhibition, % at 24.9 µM; shares compounds with T cruzi growth-1; 5,600 compounds, 56% hits; NIH/3T3 viability, CellTiter-Glo ATP luminescence, 90 h;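 active = mean loss of cell viability signal at or above a set limit, and enough replicates individually reaching it; inconclusive = meets only the mean limit or only the replicate share; inactive = meets neither condition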;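 also: 0% = median of neutral control wells and 100% = median of positive control wells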
* = called active by the depositor; ? = inconclusive; nt = no result given.

SMILES	GASC1 inh	T cruzi growth-1	IDH1 mut inh	T cruzi growth-2	T cruzi growth-3	NIH3T3 tox	3T3 cytotox 2
CCC(C)Cn1c(CCCO)nc2ccccc21 (stereo unspecified)	nt	nt	0	nt	nt	nt	nt
O=C1CC(NCc2cccnc2)C(=O)N1c1ccccc1 (stereo unspecified)	nt	nt	1	nt	nt	nt	nt
O=S(=O)(c1ccc(F)cc1)N1CCCCN2[C@H](CO)[C@H](c3ccc(C#CC4CCCC4)cc3)[C@@H]2C1	nt	81	nt	nt	nt	nt	nt
CC(C)CC#Cc1ccc2c(c1)O[C@H](CN(C)CC1CC1)[C@H](C)CN([C@@H](C)CO)S2(=O)=O	-1	?	-2	100*	90	40*	107*
C[C@H]1CN([C@@H](C)CO)S(=O)(=O)c2ccc(Br)cc2O[C@H]1CN(C)Cc1ccccc1	2	77	-5	nt	nt	nt	nt
CCC(=O)N1CCCCN2[C@H](CO)[C@H](c3ccc(/C=C/c4ccccc4)cc3)[C@H]2C1	-3	117*	nt	102*	66	27	105*
CN1c2ccc(-c3ccc(C#N)cc3)cc2[C@@H]2[C@@H](CCN2C(=O)CC2CC2)[C@@H]1CO	0	?	nt	100*	?	47*	80*
CC(C)CC#Cc1ccc2c(c1)O[C@H](CN(C)C(=O)C1CCOCC1)[C@H](C)CN([C@H](C)CO)S2(=O)=O	0	84	0	nt	nt	nt	nt
COC(=O)C[C@H]1C(C)(C)C2(O)OC34CC2C(=O)[C@]1(C)C3CC[C@]1(C)C4=CC(=O)O[C@H]1c1ccoc1 (stereo partly specified)	nt	nt	0	nt	nt	nt	nt
C[C@H]1CN([C@@H](C)CO)S(=O)(=O)c2ccc(-c3cccnc3)cc2O[C@@H]1CN(C)C(=O)c1cccc(F)c1	10	45	8	nt	nt	nt	nt
O=C(c1ccc2c(c1)OCO2)N1CCCCN2[C@@H](CO)[C@H](c3ccc(-c4ccccc4)cc3)[C@@H]2C1	-1	54	nt	nt	nt	nt	nt
Cc1noc(C)c1NC(=O)N(C)C[C@H]1Oc2ccc(N(C)C)cc2C(=O)N([C@H](C)CO)C[C@@H]1C	nt	73	nt	nt	nt	nt	nt
Cc1ccc(-c2ccc3c(c2)O[C@@H](CN(C)C(=O)Nc2ccc(F)cc2)[C@@H](C)CN([C@H](C)CO)S3(=O)=O)cc1	-2	122*	nt	108*	89	55*	45*
C[C@H](CO)N1C[C@H](C)[C@@H](CN(C)C(=O)NC2CCCCC2)Oc2cc(C#Cc3ccc(F)cc3)ccc2S1(=O)=O	-1	87	nt	nt	nt	nt	nt
CC(=O)C(O)(C(=O)OCc1ccc(O[C@@H]2O[C@H](CO)[C@@H](O)[C@H](O)[C@H]2O)cc1)C(C)C (stereo partly specified)	nt	nt	2	nt	nt	nt	nt
O=C(Nc1ccccc1-c1nc2ccccc2s1)c1ccc(-c2ccccc2[N+](=O)[O-])o1	nt	nt	0	nt	nt	nt	nt
COc1ccccc1-c1ccc([C@@H]2[C@@H](C#N)N(C(=O)c3cccc(F)c3)[C@@H]2CO)cc1	-2	68	nt	nt	nt	nt	nt
C[C@@H]1CCCCO[C@@H](CN(C)S(=O)(=O)c2ccc(F)cc2)[C@@H](C)CN([C@@H](C)CO)C(=O)c2cc(NC(=O)C3CCCCC3)ccc2O1	12	41	-3	nt	nt	nt	nt
O=C(c1ccccn1)N1CC[C@H]2[C@H](CO)Nc3ccc(-c4ccccc4)cc3[C@H]21	-2	99*	nt	?	91	-7	-5
Cc1cccc(C)c1OCC(=O)NCc1ccccn1	nt	nt	1	nt	nt	nt	nt
Cc1ccc(S(=O)(=O)N(C)C[C@H]2Oc3cc(-c4cccc(F)c4)ccc3S(=O)(=O)N([C@@H](C)CO)C[C@@H]2C)cc1	45*	124*	87*	97*	94	12	38*
O=C(NCc1nc(-c2ccccc2)no1)c1ccc2ccccc2c1	nt	nt	0	nt	nt	nt	nt
C[C@H]1CCCCO[C@H](CN(C)S(=O)(=O)c2ccc(Cl)cc2)[C@@H](C)CN([C@@H](C)CO)C(=O)c2cc(NC(=O)Nc3ccc(C(F)(F)F)cc3)ccc2O1	-5	75	0	nt	nt	nt	nt
CCN(CC(=O)Nc1cc(C(F)(F)F)ccc1Cl)S(=O)(=O)c1ccc(Cl)cc1	nt	nt	0	nt	nt	nt	nt
COc1cccc(C#Cc2ccc3c(c2)O[C@H](CN(C)S(=O)(=O)c2ccccc2F)[C@@H](C)CN([C@@H](C)CO)S3(=O)=O)c1	-4	118*	1	111*	116*	38*	27*
C[C@@H]1CCCCO[C@@H](CN(C)S(=O)(=O)c2ccccc2)[C@H](C)CN([C@H](C)CO)C(=O)c2cc(NC(=O)Nc3ccc(F)cc3)ccc2O1	-3	99*	nt	108*	88	20	11
